Data on nine molecules can be found in ChEMBL document CHEMBL2407086, “Semisynthesis, cytotoxic activity, and oral availability of new lipophilic 9-substituted camptothecin derivatives” (ACS Med Chem Lett, 2013).

The test system of data set [1] is MDA-MB-231. In words: Cytotoxicity against human MDA-MB-231 cells after 72 hrs by MTT assay. Type of data set: functional, cell-based. The conditions noted are these: MDA-MB-231, 72 h. In outline: (§1)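 Cell growth measured by MTT read-out after 72 h continuous drug exposure. IC50 values derived from at least three independent experiments.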
Data set [2] deals with A549. The experiment in a line: Cytotoxicity against human A549 cells after 72 hrs by MTT assay. Type of data set: functional, cell-based. Conditions: A549, 72 h. In outline: as §1
In general terms: Formazan colour is commonly taken as a measure of viable cells.

Data set [3] has as its system K562. In words: Cytotoxicity against human K562 cells after 72 hrs by MTT assay. Conditions: K562, 72 h. In kind it is functional, cell-based. In outline:
as §1

For data set [4], the system named is MOLT-4. The experiment in a line: Cytotoxicity against human MOLT4 cells after 72 hrs by MTT assay. In kind it is functional, cell-based. Conditions: MOLT-4, 72 h. In outline: as §1
Data set [5] concerns A2780. In words: Cytotoxicity against human A2780 cells after 72 hrs by MTT assay. The conditions noted are these: A2780, 72 h. In kind it is functional, cell-based. In outline: as §1
Data set [6] is described as follows: Effective permeability of the compound in human Caco2 cells at 50 uM after 15 to 90 mins. In kind it is ADME, cell-based. The conditions noted are these: Caco-2, read-out: Peff. In outline:
(§2)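 Caco-2 monolayers dosed at 50 μM. Transport measured in both directions, apical to basal (Pab) and basal to apical (Pba), in separate runs with and without the metabolic inhibitor sodium azide. Permeability coefficients were calculated with sink or non-sink equations. Values are means of three independent experiments.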
A general note: Passage across Caco-2 layers is used to estimate intestinal permeability.

For data set [7], the system named is MCF7. In words: Cytotoxicity against human MCF7 cells after 72 hrs by MTT assay. Type of data set: functional, cell-based. The conditions noted are these: MCF7, 72 h. In outline: as §1
For data set [8], the system named is PC-3. In words: Cytotoxicity against human PC3 cells after 72 hrs by MTT assay. In kind it is functional, cell-based. Conditions: PC-3, 72 h. In outline:
as §1

Data set [9] is described as follows: Effective permeability of the compound in human Caco2 cells at 50 uM after 15 to 90 mins in presence of sodium azide. In kind it is ADME, cell-based. The conditions noted are these: Caco-2, with sodium azide (concentration not stated), read-out: Peff. In outline:
as §2

Data set [10] concerns HeLa. The experiment in a line: Cytotoxicity against human HeLa cells after 72 hrs by MTT assay. Type of data set: functional, cell-based. In outline:
as §1

Data set [11] deals with K562. In words: Ratio of topotecan IC50 to compound IC50 for human K562 cells. In kind it is functional.

Where only a bound is given, the exact number is not on record here.

What is called IC50 is the midpoint of a concentration-inhibition curve. A high value points to weaker potency. In the case of `CC[C@@]1(O)C(=O)OCc2c1cc1n(c2=O)Cc2cc3c(CN(C)C)c(O)ccc3nc2-1` [TOPOTECAN], the half-inhibitory concentration (IC50) was above 500 nM in data set [1]; 354 nM in data set [2]; 500 nM in data set [3]; 19 nM in [4]; 33 nM in [5]; 63 nM in data set [7]. In addition, the concentration for half-maximal inhibition (IC50) in data set [8] came out at 62 nM. Further, the figures for the Papp at 50 µM in data set [6] and in data set [9] were 1.77 ×10⁻⁶ cm/s and 2.88 ×10⁻⁶ cm/s, respectively.
In data set [10], `CC[C@@]1(O)C(=O)OCc2c1cc1n(c2=O)Cc2cc3c(CN4C(=O)c5ccccc5C4=O)c(O)ccc3nc2-1` came in with an IC50 of 1270 nM.
Take `CC[C@@]1(O)C(=O)OCc2c1cc1n(c2=O)Cc2cc3c(CN4CCCC4=O)c(O)ccc3nc2-1`: the half-inhibitory concentration (IC50) in [10] is above 5000 nM. Moreover, the Papp at 50 µM in data set [6] amounted to 0.48 ×10⁻⁶ cm/s; in data set [9], 1.33 ×10⁻⁶ cm/s.
On to `CC[C@@]1(O)C(=O)OCc2c1cc1n(c2=O)Cc2cc3c(CN4C(=O)C=CC4=O)c(O)ccc3nc2-1`, for which the IC50 in [10] was above 5000 nM.
As for `CC[C@@]1(O)C(=O)OCc2c1cc1n(c2=O)Cc2cc3cc(O)ccc3nc2-1` [HYDROXYCAMPTOTHECIN], the Papp at 50 µM in data set [6] was 7.88 ×10⁻⁶ cm/s; in data set [9], 1.01 ×10⁻⁶ cm/s.
Turning to `CC[C@@]1(O)C(=O)OCc2c1cc1n(c2=O)Cc2cc3ccccc3nc2-1` [CAMPTOTHECIN], the IC50 in [1] came out at 162 nM; in data set [2] it was 99 nM; in data set [3], 31 nM; in data set [4], 0.04 nM; in data set [10], 24 nM; in data set [5], 13 nM. For the same molecule, the IC50 in [7] was found to be 26 nM; in data set [8], 78 nM. The Papp at 50 µM in data set [6] was 7.88 ×10⁻⁶ cm/s; in data set [9], 1 ×10⁻⁶ cm/s.
Consider `CC[C@@]1(O)C(=O)OCc2c1cc1n(c2=O)Cc2cc3c(CNC(C)=O)c(O)ccc3nc2-1`, for which the concentration for half-maximal inhibition (IC50) in data set [10] was above 5000 nM. Moreover, the Papp at 50 µM was 1.17 ×10⁻⁶ cm/s in data set [6] and 1.52 ×10⁻⁶ cm/s in data set [9].
As for `CC[C@@]1(O)C(=O)OCc2c1cc1n(c2=O)Cc2cc3c(CN4C(=O)C5=C(CCCC5)C4=O)c(OC)ccc3nc2-1`, the IC50 in data set [1] is 500 nM; in [2] it was 226 nM; in data set [3], 109 nM; in [4], 14 nM; in [10], 173 nM; in [5] it was 28 nM. The half-maximal inhibitory concentration (IC50) in data set [7] turned out to be 78 nM; in data set [8] it was 51 nM. The Papp at 50 µM is 4.91 ×10⁻⁶ cm/s in data set [6] and 2.58 ×10⁻⁶ cm/s in data set [9]. Besides, the “Ratio IC50” value in data set [11] is given as 5.
Regarding `CC[C@@]1(O)C(=O)OCc2c1cc1n(c2=O)Cc2cc3c(CN4C(=O)C5=C(CCCC5)C4=O)c(O)ccc3nc2-1`, the IC50 was above 500 nM in [1]; 346 nM in [2]; above 500 nM in data set [3]; 15 nM in [4]; 214 nM in data set [10]; 41 nM in data set [5]. Also, the IC50 in [7] worked out at 159 nM; in data set [8] it was 103 nM.
